Experimental findings from ChEMBL document CHEMBL1156288, “Synthesis and evaluation of tricyclic derivatives containing a non-aromatic amide as inhibitors of poly(ADP-ribose)polymerase-1 (PARP-1)” (Bioorg Med Chem Lett, 2010) are described below.

Series [1] addresses T1, Poly [ADP-ribose] polymerase 1 (Homo sapiens, UniProt P09874). Kind of series: Inhibition of PARP1.
Series [2] is described as follows: Solubility in water. It is filed as physicochemical. Particulars: buffer.
The target in series [3] is T1, Poly [ADP-ribose] polymerase 1. Particulars: CHO-K1.
Series [4] in a line: AUC (0 to infinity) in rat at 10 mg/kg, iv by LC/MS/MS analysis. The series is classed as ADME, organism-based. Also noted: time infinity, dose 10 mg/kg, route intravenous. As to conditions: plasma. The procedure, abridged:
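Rats (n = 3) received a single 10 mg/kg intravenous dose. Drug levels were measured by LC/MS/MS, and AUC from zero to infinity was derived alongside clearance and half-life as part of the pharmacokinetic profile.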

A short description of series [5]: Clearance in rat at 10 mg/kg, iv by LC/MS/MS analysis. As to conditions: in vivo. The series is classed as ADME, organism-based. On the set-up: dose 10 mg/kg, route intravenous. The procedure, abridged:
(§1)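 Rats (n = 3) given 10 mg/kg by intravenous administration; plasma levels measured by LC/MS/MS; AUC0-inf, CL and t1/2 reported.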

The nature of series [6]: Half life in rat at 10 mg/kg, iv by LC/MS/MS analysis. Particulars: in vivo. The series is classed as ADME, organism-based. Also noted: dose 10 mg/kg, route intravenous. The procedure, abridged:
as §1

Series [7] in a line: Drug level in rat brain at 10 mg/kg, iv after 0.17 hrs by LC/MS/MS analysis. As to conditions: read-out: Drug uptake. It is filed as ADME, organism-based. On the set-up: dose 10 mg/kg, route intravenous. Put shortly: (§2)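 Single intravenous dose of 10 mg/kg in rats, n = 3. Brain (ng/g) and plasma (ng/ml) concentrations measured by LC/MS/MS at 0.17, 0.75 and 4.00 h. Ratio is brain over plasma concentration.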

Series [8] is described as follows: Drug level in rat brain at 10 mg/kg, iv after 0.75 hrs by LC/MS/MS analysis. As to conditions: read-out: Drug uptake. It is filed as ADME, organism-based. On the set-up: dose 10 mg/kg, route intravenous. Put shortly:
as §2

Series [9] in a line: Drug level in rat brain at 10 mg/kg, iv after 4 hrs by LC/MS/MS analysis. It is filed as ADME, organism-based. On the set-up: dose 10 mg/kg, route intravenous. Particulars: read-out: Drug uptake. Put shortly:
as §2

Series [10] can be described thus: Drug level in rat plasma at 10 mg/kg, iv after 0.17 hrs by LC/MS/MS analysis. On the set-up: dose 10 mg/kg, route intravenous. It is filed as ADME, organism-based. The procedure, abridged: as §2
The nature of series [11]: Drug level in rat plasma at 10 mg/kg, iv after 0.75 hrs by LC/MS/MS analysis. It is filed as ADME, organism-based. On the set-up: dose 10 mg/kg, route intravenous. The procedure, abridged: as §2
A short description of series [12]: Drug level in rat plasma at 10 mg/kg, iv after 4 hrs by LC/MS/MS analysis. Also noted: dose 10 mg/kg, route intravenous. It is filed as ADME, organism-based. The procedure, abridged: as §2
Series [13] in a line: Ratio of drug level in brain to plasma in rat at 10 mg/kg, iv after 0.17 hrs by LC/MS/MS analysis. It is filed as ADME, organism-based. On the set-up: dose 10 mg/kg, route intravenous. The procedure, abridged: as §2
The nature of series [14]: Ratio of drug level in brain to plasma in rat at 10 mg/kg, iv after 0.75 hrs by LC/MS/MS analysis. It is filed as ADME, organism-based. On the set-up: dose 10 mg/kg, route intravenous. Put shortly: as §2
A short description of series [15]: Ratio of drug level in brain to plasma in rat at 10 mg/kg, iv after 4 hrs by LC/MS/MS analysis. The series is classed as ADME, organism-based. On the set-up: dose 10 mg/kg, route intravenous. Put shortly: as §2
A short description of series [16]: Half life in human liver microsomes by LC/MS/MS analysis. The series is classed as ADME, Microsome. The procedure, abridged:
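Human liver microsomes incubated at 37 °C. Parent compound quantified by LC/MS/MS at 0, 15, 45 and 80 min, giving t1/2 in min. Mean of triplicate experiments; buspirone run alongside.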

Molecules are shown by their SMILES. Where only a bound is given, the exact number is not on record here.

T1 sequence (P09874 whole entry): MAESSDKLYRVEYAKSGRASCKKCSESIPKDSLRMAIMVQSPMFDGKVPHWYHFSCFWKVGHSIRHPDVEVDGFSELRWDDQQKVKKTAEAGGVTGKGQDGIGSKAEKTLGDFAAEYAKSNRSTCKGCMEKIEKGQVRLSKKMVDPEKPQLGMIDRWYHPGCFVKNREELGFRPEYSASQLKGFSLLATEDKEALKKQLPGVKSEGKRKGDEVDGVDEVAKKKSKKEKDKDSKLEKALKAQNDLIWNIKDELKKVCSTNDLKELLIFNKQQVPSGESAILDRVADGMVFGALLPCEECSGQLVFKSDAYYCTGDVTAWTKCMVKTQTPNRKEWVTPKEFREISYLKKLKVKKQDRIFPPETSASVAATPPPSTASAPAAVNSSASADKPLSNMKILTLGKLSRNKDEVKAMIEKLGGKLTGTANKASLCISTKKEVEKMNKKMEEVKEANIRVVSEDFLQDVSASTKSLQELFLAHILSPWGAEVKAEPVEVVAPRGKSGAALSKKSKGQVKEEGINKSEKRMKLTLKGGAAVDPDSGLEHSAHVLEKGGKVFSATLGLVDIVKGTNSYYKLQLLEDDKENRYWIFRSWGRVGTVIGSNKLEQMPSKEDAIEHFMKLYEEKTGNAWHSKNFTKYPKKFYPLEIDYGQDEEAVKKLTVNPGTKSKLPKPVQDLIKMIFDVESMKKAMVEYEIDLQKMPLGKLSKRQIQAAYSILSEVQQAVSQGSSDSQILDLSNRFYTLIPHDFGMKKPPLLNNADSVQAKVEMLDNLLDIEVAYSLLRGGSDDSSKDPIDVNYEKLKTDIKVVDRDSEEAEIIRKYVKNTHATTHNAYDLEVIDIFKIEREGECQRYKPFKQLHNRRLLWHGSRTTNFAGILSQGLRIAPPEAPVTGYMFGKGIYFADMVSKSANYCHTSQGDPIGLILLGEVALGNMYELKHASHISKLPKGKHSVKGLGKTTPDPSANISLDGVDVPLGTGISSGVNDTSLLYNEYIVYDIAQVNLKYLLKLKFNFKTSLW

As for `O=c1[nH]c2ccc(OC3CCN(CCN4CCCCC4)CC3)cc2c2c1CSCC2`, half-maximal inhibition in [1] (IC50) required 173 nM. For the same compound, in series [2], the solubility entry was “Soluble”. Moreover, the ED50 in series [3] is over 30000 nM.
For the compound `CN(C)c1ccc(CCN2CCC(Oc3ccc4[nH]c(=O)c5c(c4c3)CCSC5)CC2)cc1`, the IC50 (as a rule, the concentration at which inhibition is half-maximal) in [1] was over 10000 nM. Also, the solubility result in series [2] was “Soluble”. This compound had an ED50 in series [3] of 9440 nM.
The like results for `CCCN1CCCC(Oc2ccc3[nH]c(=O)c4c(c3c2)CCSC4)C1` (stereo not drawn) were, in that order, 56 nM, “Soluble” and 740 nM.
Regarding `CCCN1CCC(Oc2ccc3[nH]c(=O)c4c(c3c2)CCSC4)CC1`, 42 nM corresponded to half-maximal inhibition in series [1] (IC50). Also, in series [2], the solubility result is “Soluble”. Further, the AUC(0-inf) – broadly, the area under the concentration-time curve extrapolated to infinity – in series [4] is 2910 ng·h/mL. In series [5], the clearance – broadly, the rate of elimination divided by the concentration – is 56.7 mL/min/kg. For the same compound, the half-life (as a rule, how long it takes for the measured level to halve) is 207 min in series [6] and 52.6 min in [16]. Besides, the concentration at 0.17 h in series [7] came to 1700 ng/g; in series [10], 2480 ng/mL. For the same compound, the concentration at 0.75 h in series [8] was found to be 391 ng/g; in series [11], 610 ng/mL. For the same compound, the concentration at 4 h turned out to be 13 ng/g in [9] and 18 ng/mL in series [12]. Also, the Kp (as a rule, the ratio of the level in a tissue or fluid to that in plasma or blood) at 0.17 h in [13] turned out to be 0.69. Moreover, the Kp at 0.75 h in series [14] came to 0.64. Also, the Kp at 4 h in series [15] was 0.72. The compound further registered an ED50 in series [3] of 220 nM.
Compound `O=S(=O)(NCCCN1CCOCC1)c1ccc2c(c1)Cc1c-2nc(O)c2ccccc12` returned an ED50 in series [3] of 1000 nM.
On to `CN1CCCC(Oc2ccc3[nH]c(=O)c4c(c3c2)CCSC4)C1` (stereo not drawn), for which, in series [1], the IC50 was 39 nM. In series [2], the solubility result is “Soluble”. The compound also yielded an ED50 in series [3] of 580 nM.
Compound `O=c1[nH]c2ccc(O)cc2c2c1CSCC2` registered an IC50 in series [1] of 99 nM.
Regarding `O=C1CC2(CCCC2)CC(=O)N1CCCCN1CCN(c2ncccn2)CC1` [BUSPIRONE], the half-life in series [16] stood at 3.8 min.
In turn, `O=c1[nH]c2ccc(OC3CCN(CCc4ccccc4)CC3)cc2c2c1CSCC2` had an IC50 in [1] of 38 nM. Moreover, in [2], the solubility result is listed as “Soluble”. This compound also showed an ED50 in [3] of 360 nM.
`CN1CCC(Oc2ccc3[nH]c(=O)c4c(c3c2)CCSC4)C1` (stereo not drawn) yielded an IC50 in series [1] of 80 nM. For the same compound, the solubility result in [2] is “Soluble”. Besides, the ED50 in series [3] was determined as 730 nM.
`CCCCCN1CCC(Oc2ccc3[nH]c(=O)c4c(c3c2)CCSC4)CC1` yielded an IC50 in [1] of 45 nM. Moreover, the solubility entry in series [2] is recorded as “Soluble”. Also, the ED50 in series [3] was 580 nM.
As to `O=c1[nH]c2ccc(OC3CCN(CCO)CC3)cc2c2c1CSCC2`, the IC50 in series [1] amounted to 29 nM. In addition, in series [2], the solubility entry was “Soluble”. The ED50 in [3] was 1600 nM.
On to `COCCN1CCC(Oc2ccc3[nH]c(=O)c4c(c3c2)CCSC4)CC1`, for which half-maximal inhibition in series [1] (IC50) required 40 nM. Further, the solubility result in series [2] is on record as “Soluble”. The compound also yielded an ED50 in series [3] of 1260 nM.
On to `CCN1CCC(Oc2ccc3[nH]c(=O)c4c(c3c2)CCSC4)C1` (stereo not drawn), for which the IC50 in series [1] is 13 nM. Besides, in [2], the solubility result is “Soluble”. The compound also registered an ED50 in [3] of 350 nM.
The like results for `CC(C)CCN1CCC(Oc2ccc3[nH]c(=O)c4c(c3c2)CCSC4)CC1` were, in that order, 71 nM, “Soluble” and 740 nM.
On to `O=c1[nH]c2ccc(OC3CCCNC3)cc2c2c1CSCC2` (stereo not drawn), for which the IC50 in series [1] amounted to 28 nM. The solubility entry in [2] is listed as “Soluble”. Also, the ED50 in series [3] stood at 890 nM.
As to `O=c1[nH]c2ccc(OC3CCN(c4ccccc4)CC3)cc2c2c1CSCC2`, the IC50 in series [1] amounted to 695 nM. Also, the ED50 in [3] came to 1860 nM.
`O=c1[nH]c2ccc(OC3CCN(Cc4ccccc4)CC3)cc2c2c1CSCC2` registered an IC50 in series [1] of 53 nM. Further, in series [2], the solubility entry is recorded as “Soluble”. The compound also registered an ED50 in series [3] of 800 nM.
Compound `CCN1CCCC(Oc2ccc3[nH]c(=O)c4c(c3c2)CCSC4)C1` (stereo not drawn) had an IC50 in [1] of 25 nM. In addition, in series [2], the solubility entry is reported as “Soluble”. Also, the ED50 in series [3] worked out at 280 nM.
